Assay results of several laboratories.
Compare with care: the assays were run in different laboratories.
Observed: cell growth or viability

Compound	cell line	method	tested at	time	measurement	result
COc1cccc2c1C(=O)c1c(O)c3c(c(O)c1C2=O)C[C@@](O)(C(=O)CO)C[C@@H]3O[C@H]1C[C@H](N)[C@H](O)[C@H](C)O1	HEK293	MTT		72 h	IC50	60 nM
N[C@H]1CC[C@H](N[C@@H]2C[C@H]2c2ccccc2)CC1	HEK293	resazurin			IC50	120000 nM
NC(=O)COc1ccc(C(=O)C(Cl)Cl)cc1[N+](=O)[O-]	NCI-H1975	MTT	2.5 µM		inhibition	26.3%
C=C(F)C(=O)N1CCN(c2nc(OC[C@@H]3CCCN3C)nc3c2CCN(c2cccc4cccc(Cl)c24)C3)C[C@@H]1CC#N	SW1463	ATP luminescence			IC50	367 nM
C=CC(=O)Nc1cc(Nc2nccc(-c3cn(C)c4ccccc34)n2)c(OC)cc1N(C)CCN(C)C	NCI-H1975	MTT	0.5 µM	72 h	inhibition	69.6%
Cc1ccc2c(-c3cc4c(CN5CCN(Cc6ccccn6)CC5)cnc(C)c4o3)cc(=O)oc2c1	NCI-H1975	MTT		72 h	IC50	32100 nM
C=CC(=O)N1CCC([C@@H]2CCNc3c(C(N)=O)c(-c4ccc(Oc5ccccc5)cc4)nn32)CC1	TMD8			6 days	IC50	0.7 nM
O=C(NO)c1ccc(CNc2nc3cccc(-c4ccc5c(c4)OCO5)n3n2)cc1	SF-539	SRB			GI50	600 nM
CN(C)C/C=C/C(=O)Nc1cc2c(Nc3ccc(F)c(Cl)c3)ncnc2cc1O[C@H]1CCOC1	NCI-H1975	MTT		72 h	IC50	30500 nM
C=CC(=O)NC1CCN(c2ncc3ncnc(Nc4ccc(Oc5ccc6c(c5)ncn6C)c(C)c4)c3n2)CC1	SUM-159-PT				EC50	334 nM
O=C(c1ccccc1)c1ccc(Oc2ccc(C(=O)C(Cl)Cl)cc2[N+](=O)[O-])cc1	NCI-H1975	MTT	2.5 µM		inhibition	97.8%
CC1(C)CCC(CN2CCN(c3ccc(C(=O)NS(=O)(=O)c4ccc(NCC5CCOCC5)c([N+](=O)[O-])c4)c(Oc4cnc5[nH]ccc5c4)c3)CC2)=C(c2ccc(Cl)cc2)C1	Rec1	ATP luminescence		48 h	IC50	489 nM
O=C1c2ccccc2C(=O)c2c(Oc3ccc(C(=O)C(Cl)Cl)cc3[N+](=O)[O-])cccc21	NCI-H1975	MTT	2.5 µM		inhibition	97.1%
Cc1ncc(CN2CCN(Cc3ccccn3)CC2)c2cc(C(=O)c3ccc4c(c3)OCCO4)oc12	NCI-H1975	MTT		72 h	IC50	38800 nM
CC(C)Oc1ccc(S(=O)(=O)c2ccc(Oc3cc(OCC(N)=O)c(C(=O)C(Cl)Cl)cc3[N+](=O)[O-])cc2)cc1	HEK293	MTT		72 h	IC50	1220 nM
Cc1sc2c(c1C)C(c1ccc(Cl)cc1)=N[C@@H](CC(=O)NCCCCCCCCNC(=O)COc1cccc3c1C(=O)N(C1CCC(=O)NC1=O)C3=O)c1nnc(C)n1-2 (stereo partly shown)	SET-2	ATP luminescence			IC50	35 nM
